PMC3501683 (ACS medicinal chemistry letters, 2012)
Entries after “also recorded” stand apart in the source; their conditions may differ.

Columns and labels:
secreted LasB = secreted LasB (Pseudomonas aeruginosa, UniProt Q02RJ6); test: bacterial P. aeruginosa elastase assays; type: cell-based
LasB = LasB (Pseudomonas aeruginosa, UniProt P14756); test: LasB fluorescence assay based on a LasB-cleavable FRET peptide substrate; type: biochemical; settings: for less potent than 8a and 8b in the in vitro LasB assay: relative to 8a and 8b; for improvement in potency: relative to fragment hits 3 and 4
[1] = system: P. aeruginosa strain PA14; test: swarming assay on swarm agar plates; type: cell-based, Pseudomonas aeruginosa; settings: for swarming inhibition: data not shown; for effect on swarming: 25 μM, 16 h at 30 °C, versus DMSO-treated control
Method in brief: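 Test compound was added to the swarm agar at 25 μM, and P. aeruginosa PA14 was grown on these plates for 16 h at 30 °C. Swarm morphology was compared visually with plates containing DMSO as the vehicle control.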

[2] = stability studies in bacterial culture medium; type: physicochemical; settings: 48 h period

Chain of LasB (P14756 198-498): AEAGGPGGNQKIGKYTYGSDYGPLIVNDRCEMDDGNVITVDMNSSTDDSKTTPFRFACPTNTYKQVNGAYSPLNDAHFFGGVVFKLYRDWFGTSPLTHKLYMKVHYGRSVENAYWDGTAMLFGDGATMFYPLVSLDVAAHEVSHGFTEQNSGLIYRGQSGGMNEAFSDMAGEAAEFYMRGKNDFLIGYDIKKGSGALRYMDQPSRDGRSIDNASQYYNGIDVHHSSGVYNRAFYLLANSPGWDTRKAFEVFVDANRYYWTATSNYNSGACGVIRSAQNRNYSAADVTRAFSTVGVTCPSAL
Chain of secreted LasB (Q02RJ6 198-498): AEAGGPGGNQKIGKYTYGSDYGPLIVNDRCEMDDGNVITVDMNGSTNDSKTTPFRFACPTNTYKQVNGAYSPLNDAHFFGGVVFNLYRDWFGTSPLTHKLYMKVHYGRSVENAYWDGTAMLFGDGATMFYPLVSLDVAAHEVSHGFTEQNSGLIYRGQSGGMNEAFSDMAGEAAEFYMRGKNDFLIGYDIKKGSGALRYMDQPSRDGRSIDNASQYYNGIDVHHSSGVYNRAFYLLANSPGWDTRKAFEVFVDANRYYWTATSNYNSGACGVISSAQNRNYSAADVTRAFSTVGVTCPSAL

Row | SMILES | antagonism in bacterial P. aeruginosa elastase assays (secreted LasB inhibition) (secreted LasB) | less potent than 8a and 8b in the in vitro LasB assay (LasB) | swarming inhibition [1] | stability in bacterial culture medium [2] | improvement in potency (LasB) | effect on swarming [1]
1 | O=C(Cc1ccccc1)NO [Compound 1] | no secreted LasB inhibition; also recorded: no antagonism | ~ 5 fold | no swarming inhibition | hydrolytic instability |  | 
2 | O=C(Cc1cccc(F)c1)NO [Compound 2] | no secreted LasB inhibition; also recorded: no antagonism | ~ 5 fold | no swarming inhibition | hydrolytic instability |  | 
3 | Cc1c(O)c(=S)ccn1Cc1ccc(-c2ccc(F)c(F)c2)cc1 [Compound 8a] |  |  |  | no detectable S-oxidation or decomposition | ~ 30 fold | almost completely abolished swarming
4 | Cc1c(O)c(=S)ccn1Cc1ccc(-c2ccccc2)cc1 [Compound 8b] |  |  |  | no detectable S-oxidation or decomposition | ~ 30 fold | almost completely abolished swarming
